Hits are enriched below; roughly 2.9% of the tested compounds scored in any of these assays.
Apaf1 inhib: blocks human Apaf-1 apoptosome activity; O14727; reconstituted apoptosome caspase-3 activity, DEVD-Rh110 fluorescence; inhibition, % at 20 µM; 330,000 tested, 0.71% active; AID 489030; active = inhibition of at least 40% at 20 µM
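System: Apoptosome proteins | Medium: Hepes pH 7.5 with detergent and BSA | Also added: Cytochrome c trigger plus (Z-DEVD)2-Rh110 caspase-3 substrate | Incubation: 30 min compound preincubation, 50 min activation, room temperature | Detection: Rhodamine 110 fluorescence at Ex 480/Em 540 nm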
PfGluPho inh: PfG6PD (Plasmodium falciparum) enzyme inhibition | PfGluPho enzyme, NADPH resazurin-diaphorase fluorescence | inhibition, % at 20 µM | 350,000 tested, 0.78% active;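 active = inhibition reaching at least a set limit at 20 µM in the primary screen, cut at about 59% in these data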
PfM18AAP inh: blocks P. falciparum M18 aspartyl aminopeptidase. recombinant PfM18AAP, H-Glu-NHMec fluorogenic cleavage. inhibition, % at 7.35 µM. 290,000 tested, 1.2% active;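 active = inhibition above the campaign mean inhibition over all tested compounds plus 3 SD, cut at about 28% in these data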
ZTA DNA inh: ZTA (EBV) inhibition in EBNA-1 counter-screen. P03206. ZTA-DNA binding, fluorescence polarization. inhibition, % at 11 µM. 320,000 tested, 0.15% active. AID 2234; in the data active = inhibition above about 33%
Target sequence (P03206 whole entry, looked up): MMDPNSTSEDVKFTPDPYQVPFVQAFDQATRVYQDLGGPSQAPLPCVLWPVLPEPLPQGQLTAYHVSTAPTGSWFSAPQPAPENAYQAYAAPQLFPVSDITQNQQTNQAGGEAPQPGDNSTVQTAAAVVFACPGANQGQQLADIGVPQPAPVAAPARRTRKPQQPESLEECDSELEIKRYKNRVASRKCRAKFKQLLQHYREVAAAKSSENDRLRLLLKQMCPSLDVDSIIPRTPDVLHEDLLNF
UBC13 polyUb: human UBC13 polyubiquitination inhibition; P61088; UBC13 polyubiquitin chain formation, TR-FRET; inhibition, % at 20 µM; 330,000 tested, 0.47% active; AID 485273; in the data active = inhibition above about 45%, passing the limit was not always enough
Target sequence (P61088 whole entry, looked up): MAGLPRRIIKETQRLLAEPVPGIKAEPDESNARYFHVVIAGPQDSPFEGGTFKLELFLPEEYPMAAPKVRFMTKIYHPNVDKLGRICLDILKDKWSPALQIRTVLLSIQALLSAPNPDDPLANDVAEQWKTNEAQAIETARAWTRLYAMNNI
EBNA-1 inhibitor: blocks EBNA-1 binding to DNA. EBNA-1 DNA binding, fluorescence polarization. inhibition, % at 14.8 µM. 300,000 tested, 0.34% active; in the data active = inhibition above about 28%
Numbers stand for hits; 0 = inactive; - = no result shown.

SMILES | Apaf1 inhib | PfGluPho inh | PfM18AAP inh | ZTA DNA inh | UBC13 polyUb | EBNA-1 inhibitor
Cc1ccccc1C(=O)NC1CCN(C(=O)Nc2ccc(F)cc2)CC1 | 0 | 0 | 0 | 0 | 0 | 0
O=C(Oc1ccc(C(=S)N2CCOCC2)cc1)c1ccccc1F | 0 | 0 | 29.3 | 0 | 0 | 0
COc1ccc(S(=O)(=O)Nc2cc(Sc3ncn[nH]3)c(O)c3ccccc23)cc1 | - | - | 50 | - | - | -
Cc1c(C(=O)OCC(=O)Nc2ccc(S(N)(=O)=O)cc2)oc2c1ccc1ccccc12 | 0 | 0 | 0 | 33 | 0 | 72
COCCN(C(=O)Cn1c(C(F)(F)F)nc2ccccc21)c1c(N)n(Cc2ccccc2)c(=O)[nH]c1=O | 0 | 0 | 0 | 0 | 0 | 0
Cc1ccc(Nc2nnc(SCC(=O)Nc3cccnc3Cl)s2)cc1C | 0 | 0 | 29 | 0 | 0 | 0
COc1cccc(C(=O)Nc2ccc3c(c2)C(=O)NC3=O)c1 | 0 | 0 | 0 | 0 | 0 | 0
C=CCn1c(N)c(C(=O)Nc2cccc(C)c2)c2nc3ccccc3nc21 | 48 | 0 | 0 | 0 | 0 | 0
O=C(N/N=C/c1ccncc1)c1cccc(S(=O)(=O)Nc2ccc(Cl)cc2)c1 | 0 | 0 | 33 | 0 | 0 | 0
COc1ccc(S(=O)(=O)CC(=O)c2cc3cc(Br)ccc3oc2=O)cc1 | 0 | 0 | 29 | 0 | 0 | 0
O=C(O)c1cc(S(=O)(=O)Nc2ccc3oc(=O)sc3c2)ccc1O | 0 | 0 | 51 | 0 | 0 | 0
CCn1c(SC(=O)NC2CCCCC2)nnc1-c1cccs1 | 0 | 0 | 47 | 0 | 0 | 0
CCOc1ccc(N2CSC3=C(C#N)C(c4ccco4)CC(=O)N3C2)cc1 (stereo unspecified) | 0 | 0 | 33 | 0 | 0 | 0
CCN(C(=O)CCS(=O)(=O)c1cc2c(cc1Cl)NC(=O)CO2)c1ccccc1 | 0 | 0 | 0 | 0 | 0 | 0
N#Cc1c(NC(=S)NC(=O)c2ccccc2)sc2c1CCC2 | 0 | 0 | 0 | 0 | 0 | 0
O=C(Nc1ccc(S(=O)(=O)Nc2ncccn2)cc1)C12CC3CC(CC(Cl)(C3)C1)C2 | 0 | 0 | - | - | 0 | -
COc1ccccc1N/N=C/c1ccc2c(c1)OCO2 | 0 | 0 | 31 | 0 | 0 | 0
O=C(O)/C=C/c1ccc(O)c(O)c1 | 0 | 0 | 81.7 | 0 | 0 | 0
Cc1ccc(N2C(=O)[C@@H]3[C@H](C2=O)C2c4ccccc4C=CN2[C@@H]3C(=O)c2ccco2)c(C)c1 (stereo partly specified) | 87 | 0 | 0 | 0 | 0 | 0
COc1ccc(OC)c(-c2cc(C(=O)NCc3ccc(Cl)cc3)no2)c1 | 0 | 0 | 0 | 0 | 0 | 30
Oc1cccc(/C=N/NC(=S)NCCN2CCOCC2)c1O | 0 | 0 | 29 | 0 | 0 | 0
CCC(=O)c1ccc(OCC(=O)NCC2(N3CCCCC3)CCCCC2)cc1 | 0 | 0 | 0 | 0 | 0 | 0
O=C(O)c1cc(Cl)ccc1-c1ccc(/C=C/c2cc(C(F)(F)F)[nH]c(=O)n2)o1 | 0 | 0 | 0 | 53 | 0 | 43
O=C(Cc1ccccc1F)OCN1C(=O)c2ccccc2C1=O | 0 | 0 | 0 | 0 | 0 | 0
CCN1CCc2c(sc(NC(=O)c3ccc(S(=O)(=O)N4CCOCC4)cc3)c2C(N)=O)C1 | 0 | 0 | 0 | 0 | 0 | 0
SMILES | Apaf1 inhib | PfGluPho inh | PfM18AAP inh | ZTA DNA inh | UBC13 polyUb | EBNA-1 inhibitor
CNC(=O)C1CCN(S(=O)(=O)c2c(C)noc2/C=C/c2cccc(OC)c2)CC1 | 0 | 0 | 0 | 0 | 0 | 0
O=C(c1ccco1)[C@@H]1[C@@H]2C(=O)N(c3ccccc3)C(=O)[C@@H]2C2c3ccccc3C=CN21 (stereo partly specified) | 86 | 0 | 0 | 0 | 0 | 0
O=C(c1cccc(Cl)c1)N1CCC(=O)N(C(CO)Cc2ccccc2)CC1 (stereo unspecified) | 0 | 0 | - | 0 | 0 | 0
CCCCCCC/C=N/Nc1nnc(Cc2ccccc2)c(=O)[nH]1 | 0 | 0 | 28 | 0 | 0 | 0
COc1ccc(OC)c(C2CC(=O)N3CN(c4cccc(Cl)c4C)CSC3=C2C#N)c1 (stereo unspecified) | 0 | 83.0 | 37.7 | 0 | 0 | 0
Clc1cccc(C2Nc3cccc4cccc(c34)N2)c1 | 0 | 0 | 32 | 0 | 0 | 0
O=C(NNC(=O)c1cc2ccccc2cc1O)c1cccs1 | 0 | 0 | 29 | 0 | 0 | 0
COCCN1Cc2cccc(C(=O)NCc3ccc4c(c3)OCO4)c2C1=O | 0 | 0 | 29 | 0 | 0 | 0
CN(CCc1ccccn1)C(=O)CC1C(=O)NCCN1Cc1cccc(F)c1 (stereo unspecified) | 0 | 0 | 0 | 0 | 0 | 0
Cc1ccc(NC(=O)COc2ccc3c(c2)OCO3)c(C)c1 | 0 | 0 | - | 0 | 0 | -
COC(=O)CNc1ccc2c(c1)OCO2 | 0 | 0 | 31 | 0 | 0 | 0
COc1ccc2cc1Oc1ccc(cc1)CC1c3c(cc(OC)c4c3Oc3cc5c(cc3O4)CCNC5C2)CCN1C (stereo unspecified) | 41 | 0 | 0 | 0 | 110 | 0
O=C(Nc1cccc(C(F)(F)F)c1)C1CCN(S(=O)(=O)c2ccc(N3CCCC3=O)cc2)CC1 | 0 | 0 | 0 | 0 | 0 | 0
CN1/C(=C\C=N\NC(=O)c2ccccc2Br)C(C)(C)c2ccccc21 | 0 | 0 | 31 | 0 | 0 | 0
COc1ccc(-c2cc(C(=O)NCc3ccc(Cl)cc3)no2)cc1OC | 0 | 0 | 0 | 0 | 0 | 0
COc1ccccc1NC(=O)CNC(=O)Cn1cnc2sc(C)c(C)c2c1=O | 0 | 0 | 0 | 0 | 0 | 0
CN(C)c1ccc(NC(=O)N2CCOCC2)cc1 | 0 | 0 | 0 | 62 | 0 | 50
CC(C)(C)c1cc[n+](C2=C([O-])c3ccccc3C(=O)/C2=N\S(=O)(=O)c2cccs2)cc1 | 0 | 0 | 0 | 0 | 0 | 0
Cc1ccc2[nH]c3nc(NN)nnc3c2c1 | 0 | 0 | 31.2 | - | 0 | -
Cc1csc(NC(=O)CCNC(=O)c2ccc([N+](=O)[O-])cc2)n1 | 0 | 0 | 0 | 0 | 0 | 0
N#C/C=C1/NC(=O)c2ccccc2S1 | 0 | 0 | 29 | 0 | 0 | 0
Cc1[nH][nH]c(=O)c1C(c1ccc(-c2ccc(Cl)cc2Cl)o1)c1c(C)[nH][nH]c1=O | - | - | 0 | - | - | -
CC(C)(C)Cc1nnc(NC(=O)c2ccc3c(c2)OCO3)s1 | 0 | 0 | 30 | 0 | 0 | 0
O=S1(=O)c2ccc(Br)cc2N2CC[C@H](C2)N1Cc1ccc(Cl)cc1 | - | 0 | - | - | - | -
O=C(/C=C/c1ccc([N+](=O)[O-])cc1)N(c1ccccn1)C1CCCCC1 | 0 | 0 | 43 | 0 | 0 | 0
CC(C)c1ccccc1NC(=O)CCc1nc2ccccc2s1 | 0 | 0 | 30.1 | 0 | 0 | 0
CCOc1cc(/C=C2\C(=O)N(c3nc(-c4ccc(Br)cc4)cs3)N=C2c2ccccc2)ccc1O | 53 | 0 | 0 | 0 | 0 | 0
C[C@@H]1CCCCO[C@@H](CN(C)C(=O)Nc2ccccc2)[C@@H](C)CN([C@H](C)CO)C(=O)c2cc(N(C)C)ccc2O1 | - | 0 | - | - | - | -
O=C(COc1ccc(Cl)cc1)Nc1nnc(S(=O)(=O)N2CCCCCC2)s1 | 0 | 0 | 0 | 0 | 0 | 0
COc1cccc(-c2nc(C(N)=O)c3[nH]c(=O)n(-c4cccc(Cl)c4)c3n2)c1OC | 0 | 0 | 0 | 0 | 50 | 0
